# Measurements reported in ChEMBL document CHEMBL3272177, “Hypolipidemic alkoxybenzoic acids” (1976).
# Legend:
# Set-up in all cases: scale not given: the % may be the effect or the level left
# [1] = species on record: Rattus norvegicus; experiment: Reduction in sterol level in CFE rat […] in serum at 0.05% of diet treated through diet for 6 days relative to control; format: functional
# In short: (§1)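 Compound dissolved in methanol-chloroform (1:3 v/v), mixed into ground rat chow at 0.1, 0.05 or 0.025% (w/w), and solvent evaporated; controls received solvent-treated chow. Rats fed ad libitum with water for 6 days, then killed fed and bled. Serum sterols and triglycerides measured by autoanalyzer. Values given as percent of control, mean ± SE; significance by Student's t test.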
# [2] = species on record: Rattus norvegicus; experiment: Reduction in triglyceride level in CFE rat […] at 0.025% of diet treated through diet for 6 days relative to control; format: functional, Serum; in short: as §1
# [3] = species on record: Rattus norvegicus; experiment: Reduction in triglyceride level in CFE rat […] in serum at 0.05% of diet treated through diet for 6 days relative to control; format: functional; in short: as §1
# [4] = species on record: Rattus norvegicus; experiment: Reduction in sterol level in CFE rat […] at 0.025% of diet treated through diet for 6 days relative to control; format: functional, Serum; in short: as §1
# [5] = species on record: Rattus norvegicus; experiment: Reduction in triglyceride level in CFE rat […] in serum at 0.1% of diet treated through diet for 6 days relative to control; format: functional; in short: as §1
# [6] = species on record: Rattus norvegicus; experiment: Reduction in sterol level in CFE rat […] in serum at 0.1% of diet treated through diet for 6 days relative to control; format: functional; in short: as §1
Compound,Activity [1],Activity [2],Activity [3],Activity [4],Activity [5],Activity [6]
C=CCCCCCCCCCOc1ccc(C(=O)OC)cc1,94%,65%,52%,97%,58%,90%
CCCCCCCC/C=C/CCCCCCCCOc1ccc(C(=O)OC)cc1,102%,73%,86%,102%,46%,104%
CCCCCCCCCCCC(Cl)CCOc1ccc(C(=O)OC)cc1 (stereo not drawn),87%,80%,53%,100%,45%,84%
CCCCCCCCCCCC(CCOc1ccc(C(=O)OC)cc1)SC(C)=O (stereo not drawn),89%,83%,70%,94%,59%,81%
COC(=O)c1ccc(OCCCCCCCCCCCO)cc1,94%,140%,86%,94%,72%,92%
COC(=O)c1ccc(OCCCCCCCCCCCCCCCO)cc1,98%,98%,104%,96%,89%,93%
COC(=O)c1ccc(OCCCCCCCCCCCOS(C)(=O)=O)cc1,105%,79%,81%,105%,72%,91%
COCCCCCCCCCCCOc1ccc(C(=O)OC)cc1,96%,77%,69%,93%,36%,104%
COC(=O)c1ccc(OCCCCCCCCCCCSC(C)=O)cc1,98%,66%,88%,106%,63%,113%
CCSCCCCCCCCCCCOc1ccc(C(=O)OC)cc1,100%,71%,74%,110%,65%,100%
CCCCSCCCCCCCCCCCOc1ccc(C(=O)OC)cc1,92%,87%,62%,100%,69%,96%
COC(=O)c1ccc(OCCCCCCCCCCCSCc2ccccc2)cc1,85%,64%,49%,91%,58%,87%
COC(=O)c1ccc(OCCCCCCCCCCCSC#N)cc1,102%,80%,94%,102%,145%,160%
COC(=O)c1ccc(OCCCCCCCCCCCCl)cc1,108%,94%,81%,110%,41%,102%
CCCCNCCCCCCCCCCCOc1ccc(C(=O)OC)cc1,95%,104%,88%,102%,114%,96%
CCCCNCCCCCCCCCCCOc1ccc(C(=O)OC)cc1.Cl,96%,87%,71%,100%,66%,89%

Compound,Activity [1],Activity [2],Activity [3],Activity [4],Activity [5],Activity [6]
CCCCNC(=O)CCCCCCCCCCOc1ccc(C(=O)OC)cc1,100%,95%,97%,99%,81%,96%
CCCCCCCCCCCCCCCCOc1ccc(C(=O)OC2CCN(C)CC2)cc1,87%,100%,110%,85%,117%,96%
CCCCCCCCCCC/C=C/CCCOc1ccc(C(=O)OC)cc1,73%,72%,57%,68%,68%,75%
CCCCCCCCCCCCC/C=C\COc1ccc(C(=O)OC)cc1,83%,96%,83%,89%,89%,82%
CCCCCCCCCCCCCC#CCOc1ccc(C(=O)OC)cc1,83%,78%,66%,89%,57%,89%
COC(=O)c1ccc(OCC(=O)C23CC4CC(CC(C4)C2)C3)cc1,96%,88%,82%,97%,100%,89%
COC(=O)c1ccc(OCC2(C34CC5CC(CC(C5)C3)C4)SCCS2)cc1,89%,94%,83%,94%,112%,93%
CCCCCCCCCCCC(=O)CCOc1ccc(C(=O)OC)cc1,93%,78%,61%,100%,61%,81%
CCCCCCCCCCC/C(CCOc1ccc(C(=O)OC)cc1)=N/O,67%,53%,43%,74%,32%,64%
CCCCCCCCCCCC1OC1CCCOc1ccc(C(=O)OC)cc1 (stereo not drawn),89%,74%,64%,103%,65%,84%
CCCCCCCCCCCCCCCCOc1ccc(C(=O)O)cc1Cl,97%,69%,87%,108%,75%,103%
CCCCCCCCCCCCCCCCOc1c(Br)cc(C(=O)OC)cc1Br,94%,96%,103%,94%,88%,82%
CCCCCCCCCCCCCCCCOc1c(Br)cc(C(=O)OC)cc1[N+](=O)[O-],93%,113%,101%,93%,95%,97%
CCCCCCCCCCCC(CCOc1ccc(C(=O)OC)cc1)OS(=O)(=O)c1ccc(C)cc1 (stereo not drawn),103%,91%,91%,102%,86%,98%
CCCCCCCCCCCCCCC(C)(CC)Oc1ccc(C(=O)O)cc1 (stereo not drawn),–,94%,–,100%,94%,102%
CCCCCCCCCCCC(O)C(O)CCCOc1ccc(C(=O)O)cc1 (stereo not drawn),86%,–,60%,–,55%,83%
